The target of assay [1] is T1, Adenosine receptor A1 (Rattus norvegicus, UniProt P25099).
T1 sequence (P25099 whole entry): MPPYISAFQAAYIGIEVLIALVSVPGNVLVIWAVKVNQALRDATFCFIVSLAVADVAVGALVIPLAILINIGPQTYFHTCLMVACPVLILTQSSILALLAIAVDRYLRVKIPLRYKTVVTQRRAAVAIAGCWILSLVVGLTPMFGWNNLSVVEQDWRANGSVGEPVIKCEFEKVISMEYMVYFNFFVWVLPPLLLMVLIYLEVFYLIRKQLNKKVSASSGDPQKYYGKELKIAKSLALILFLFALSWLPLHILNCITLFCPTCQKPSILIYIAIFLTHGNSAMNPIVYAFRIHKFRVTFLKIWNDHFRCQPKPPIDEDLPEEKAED
The experiment in a line: Binding affinity against Adenosine A1 receptor in rat brain membrane, using [3H]N6-cyclohexyladenosine as the radioligand. The assay is classed as tissue-based.

Assay [2] has as its target Adenosine receptors; A1 & A2 (Rattus norvegicus) (UniProt P29276+P25099+P30543). In words: (§1) Selectivity for A2 and A1 receptors was evaluated. The assay is classed as protein assay. The method in brief: (§2)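 Rat brain membranes (A1) bound with 1 nM [3H]-N6-cyclohexyladenosine (25 Ci/mmol). Rat striatal membranes (A2) bound with 4 nM [3H]NECA (30 Ci/mmol) in the presence of 50 nM N6-cyclopentyladenosine. Both incubations ran 1 h at 25 °C. Selectivity compares the affinities from the two binding assays.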

Assay [3] concerns the target Adenosine A2 receptor (Rattus norvegicus, UniProt P29276+P30543). The experiment in a line: Binding affinity against Adenosine A2 receptor in rat striatal membrane, using [3H]-NECA as the radioligand.
Assay [4] is described as follows: as §1. The method in brief: as §2

Each structure is given as a SMILES string.

Turning to `CCCCn1c(=O)c2c3nc[nH]c3ccc2n(CCCC)c1=O`, the Ki in assay [1] was determined as 0.174 µM; in assay [3], 1.96 µM. Also, in assay [2], the Ratio came out at 11.2.

Consider `CC(C)Cn1c(=O)n(C)c(=O)c2c3nc[nH]c3ccc21`, for which the values for the Ki in assay [1] and in assay [3] were 0.86 µM and 1.97 µM, respectively. Besides, the Ratio in assay [2] is 2.3.

On to `CC(C)Cn1c(=O)n(C)c(=O)c2nc[nH]c21` [ISOBUTYLMETHYLXANTHINE], for which the Ratio in assay [4] is 5.6. Further, the Ki in assay [3] amounted to 13.8 µM.

The compound `Cn1c(=O)c2ncn(C)c2n(C)c1=O` [ISOCAFFIENE] gave a Ki in assay [1] greater than 1000 µM.

For `CC(C)Cn1c(=O)n(C)c(=O)c2cc3[nH]cnc3cc21`, the Ki in assay [1] turned out to be 0.62 µM; in assay [3], 2.4 µM. In addition, in assay [2], the Ratio is 3.9.

Regarding `Cn1c(=O)c2c3c(ccc2n(C)c1=O)ncn3C`, the Ki was 10.3 µM in assay [1] and 12.7 µM in assay [3]. Moreover, the Ratio in assay [2] came out at 1.23.

Regarding `Cn1c(=O)c2c3nc(-c4ccccc4)[nH]c3ccc2n(C)c1=O`, the Ki in assay [1] was determined as 0.45 µM; in assay [3] it was 10.4 µM. The Ratio in assay [4] came to 23.

For `CCCn1c(=O)c2cc3nc[nH]c3cc2n(CCC)c1=O`, the Ki in assay [1] is 0.123 µM; in assay [3], 1.32 µM. For the same compound, the Ratio in assay [2] amounted to 10.7.

Take `Cn1c(=O)c2cc3nc[nH]c3cc2n(C)c1=O`: the Ratio in assay [2] was determined as 3.6. In assay [3], this compound yielded a Ki of 85 µM.

Take `CCCn1c(=O)c2c3nc[nH]c3ccc2n(CCC)c1=O`: the inhibition constant Ki in assay [1] stood at 0.296 µM; in assay [3] it was 0.79 µM. The Ratio in assay [2] was determined as 2.7.

As for `Cn1c(=O)c2cc3[nH]cnc3cc2n(C)c1=O`, the Ki in assay [1] came to 24 µM.

As to `CCCCn1c(=O)c2cc3nc[nH]c3cc2n(CCCC)c1=O`, the Ki in assay [1] amounted to 0.179 µM; in assay [3], 0.67 µM. For the same compound, the Ratio in assay [2] came out at 3.7.

Take `CCn1c(=O)c2c3nc(-c4ccccc4)[nH]c3ccc2n(CC)c1=O`: the Ki in assay [1] was greater than 100 µM; in assay [3] it was 58 µM.

Take `Cn1c(=O)c2c3nc[nH]c3ccc2n(C)c1=O`: the inhibition constant (Ki) in assay [1] is 13.4 µM; in assay [3], 17.9 µM. Besides, in assay [2], the Ratio was found to be 1.34.

For the compound `Cn1c(=O)c2cc3c(cc2n(C)c1=O)ncn3C`, the Ki in assay [1] amounted to 11.6 µM; in assay [3], 23 µM. In addition, in assay [2], the Ratio is 1.99.

`CCn1c(=O)c2cc3nc(-c4ccccc4)[nH]c3cc2n(CC)c1=O`: the Ki in assay [1] and in assay [3] was greater than 100 µM in each case.

For `Cn1c(=O)c2cc3nc(-c4ccccc4)[nH]c3cc2n(C)c1=O`, the Ki in assay [1] and in assay [3] was greater than 100 µM each time.

In the case of `Cn1c(=O)c2cc3ncn(C)c3cc2n(C)c1=O`, the Ki in assay [1] was found to be 15.2 µM; in assay [3], 58 µM. The Ratio in assay [2] was found to be 3.8.

In general, Ki refers to a measure of affinity in units of concentration, obtained from inhibition or displacement. Higher therefore signals a looser hold on the target.

The values are drawn from ChEMBL document CHEMBL1124345, “Linear and proximal benzo-separated alkylated xanthines as adenosine-receptor antagonists” (J Med Chem, 1989).
